# Experiments:
# [1] = Retardation factor of the compound using 1-butanol-pyridine-0.6 M ammonium acetate in 0.1% aqueous acetic acid at ratio of 5:3:11 (v/v) as solvent system by partition chromatography; type: physicochemical; settings: buffer
# [2] = Retardation factor of the compound using 1-butanol-pyridine-acetic acid-water at ratio of 6.0:6.0:1.2:4.8 as solvent system by thin layer chromatography; type: physicochemical; settings: buffer
# [3] = Retardation factor of the compound using 1-butanol-acetic acid-water at ratio of 4:3:3 as solvent system by thin layer chromatography; type: physicochemical; settings: buffer
# [4] = Retardation factor of the compound measured at 400 V for 4 hrs by paper electrophoresis; type: physicochemical
# [5] = target: T1, Opioid receptor (Rattus norvegicus) (UniProt P33533+P34975+P33535); test: Displacement of [3H]naloxone from opioid receptor in rat brain after 30 mins; type: tissue-based
# Summary of the method: (§1)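 Rat brain homogenate (2-mL aliquots, ca. 1 mg wet weight) incubated with […] [3H]naloxone (25 Ci/mmol) for 30 min at 25 °C, with test peptides at three to five concentrations. Each concentration run as three separate sets of duplicates. ID50 taken from log-probit plots. The relative value is expressed against natural sheep beta-endorphin.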
# [6] = target: T1, Opioid receptor (Rattus norvegicus); test: Displacement of [3H]naloxone from opioid receptor in rat brain after 30 mins relative to natural sheep beta-endorphin; type: tissue-based; summary of the method: as §1
# [7] = target: T1, Opioid receptor (Rattus norvegicus); test: Modulation of opioid receptor in rat vas deferens assessed as inhibition of electrically evoked contractions; type: tissue-based
# Summary of the method: (§2)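 Rat vas deferens, electrically stimulated; depression of contractions recorded over five increasing concentrations. Each concentration is the mean from six different tissues. ID50 derived from log-probit plots. The relative value and ratio are expressed against natural sheep beta-endorphin.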
# [8] = target: T1, Opioid receptor (Rattus norvegicus); test: Modulation of opioid receptor in rat vas deferens assessed as inhibition of electrically evoked contractions relative to natural sheep beta-endorphin; type: tissue-based; design: scale not given: the % may be the effect or the level left; summary of the method: as §2
# [9] = species on record: Cavia porcellus; test: Modulation of opioid receptor in guinea pig ileum assessed as inhibition of electrically evoked contractions; type: tissue-based
# Summary of the method: (§3)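 Guinea pig ileum, electrically stimulated; depression of contractions measured. Each tissue received increasing concentrations of only one compound, to avoid tachyphylaxis seen with repeat doses given 30 min apart. ID50 taken from log-probit plots of five increasing concentrations, each the mean from six tissues. The relative value is expressed against natural sheep beta-endorphin.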
# [10] = species on record: Cavia porcellus; test: Modulation of opioid receptor in guinea pig ileum assessed as inhibition of electrically evoked contractions relative to natural sheep beta-endorphin; type: tissue-based; design: scale not given: the % may be the effect or the level left; summary of the method: as §3
ID50 [5] [nM],Activity [6] [%],ID50 [7] [nM],Activity [8] [%],Compound,Rf [1],Rf [2],Rf [3],Rf [4],ID50 [9] [nM],Activity [10] [%]
,,,,CC[C@H](C)[C@H](NC(=O)[C@H](C)NC(=O)[C@H](CC(N)=O)NC(=O)[C@H](CCCCN)NC(=O)[C@H](Cc1ccccc1)NC(=O)[C@H](CC(C)C)NC(=O)[C@@H](NC(=O)[C@@H](NC(=O)[C@H](CC(C)C)NC(=O)[C@@H]1CCCN1C(=O)[C@@H](NC(=O)[C@H](CCC(N)=O)NC(=O)[C@H](CO)NC(=O)[C@H](CCCCN)NC(=O)[C@H](CCC(=O)O)NC(=O)[C@H](CO)NC(=O)[C@@H](NC(=O)[C@H](CC[S+](C)[O-])NC(=O)[C@H](Cc1ccccc1)N(C)C(=O)CNC(=O)[C@@H](C)NC(=O)[C@@H](N)Cc1ccc(O)cc1)[C@@H](C)O)[C@@H](C)O)C(C)C)[C@@H](C)O)C(=O)N[C@H](C(=O)N[C@@H](CCCCN)C(=O)N[C@@H](CC(N)=O)C(=O)N[C@@H](C)C(=O)N[C@@H](Cc1ccc(O)cc1)C(=O)N[C@@H](CCCCN)C(=O)N[C@@H](CCCCN)C(=O)NCC(=O)N[C@@H](CCC(=O)O)C(=O)O)[C@@H](C)CC (some centres undefined),0.21,0.42,0.061,0.47,,
,,,,BETA-ENDORPHIN [listing 1 of 2 here],0.2,0.45,0.077,0.47,,
10,100,130,100,BETA-ENDORPHIN [listing 2 of 2 here],,,,,27,100

# — ChEMBL document CHEMBL3244050, “Synthesis and biological activity of beta-endorphin and analogues. Additional evidence for multiple opiate receptors” (J Med Chem, 1978)
